Active and inactive are the calls of the source.
Key:
SW1990 [1] = experiment: Potentiation of erlotinib-induced antiproliferative effect against human SW1990 cells pre-treated with 50 uM compound for 48 hrs followed by erlotinib exposure for additional after 72 hrs by cell counting method; type: functional, cell-based
How it was run: (§1)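 Cells given sugar analog (0, 25 or 50 μM; 12.5 or 25 μM for the azido analog) plus a concentration range of erlotinib or gefitinib, and growth inhibition measured. Synergy expressed as Combination Index, CI = D1/(Dx)1 + D2/(Dx)2, plotted against percent inhibition. At least 3 biological replicates; mean ± SEM.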

SW1990 [2] = experiment: Potentiation of gefitinib-induced antiproliferative effect against human SW1990 cells assessed as combination index pre-treated with 50 uM compound for 48 hrs […] for additional after 72 hrs by cell counting method; type: functional; how it was run: as §1
[3] = molecular target: Epidermal growth factor receptor (Homo sapiens) (UniProt P00533); experiment: Inhibition of EGFR phosphorylation in human SW1990 cells at 50 and 100 uM by immunofluorescence assay; type: cell-based
How it was run: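 Treated cells stimulated with EGF for 2.0 min, fixed, stained with anti-p-EGFR plus FITC-labeled anti-rabbit secondary and DAPI, then imaged by immunofluorescence microscopy.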

[4] = molecular target: Epidermal growth factor receptor (Homo sapiens) (UniProt P00533); experiment: Inhibition of Alexa fluor 488-labeled EGFbinding to EGFR in human SW1990 cells assessed as reduction in available surface bound EGFR at 100 uM after 1 hr by flow cytometry; type: cell-based
How it was run: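 Intact cells incubated with Alexa Fluor 488-labeled EGF for one hour at room temperature, then surface-bound label read by flow cytometry (saturation binding). At least 3 biological replicates; mean ± SEM.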

SW1990 [5] = experiment: Effect on total EGFR levels in human SW1990 cells at 25 to 100 uM by Western blotting method; type: functional, cell-based
How it was run: (§2)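 Cells exposed to increasing analog levels; lysates immunoblotted for phospho-EGFR and total EGFR. Significance threshold p < 0.05.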

SW1990 [6] = experiment: Inhibition of cell proliferation of human SW1990 cells at 25 and 50 uM after 48 hrs by cell counting method; type: functional, cell-based
[7] = molecular target: Epidermal growth factor receptor (Homo sapiens) (UniProt P00533); experiment: Inhibition of EGFR phosphorylation in human SW1990 cells at 25 to 100 uM by Western blotting method; type: cell-based; how it was run: as §2
[8] = molecular target: Epidermal growth factor receptor (Homo sapiens) (UniProt P00533); experiment: Increase in sialylation of EGFR in human SW1990 cells after 48 hrs by mass spectrometry based glycosite and glycan analysis method; type: cell-based
How it was run: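 EGFR sialylation in treated cells assessed by mass spectrometry-based glycosite and glycan analysis.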

[9] = molecular target: Epidermal growth factor receptor (Homo sapiens) (UniProt P00533); experiment: Inhibition of EGFR-mediated STAT3 phosphorylation in human SW1990 cells at 25 to 100 uM by Western blotting method; type: cell-based
How it was run: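 Cells treated at several analog concentrations; lysates immunoblotted for phospho-STAT3, with band intensity quantified by densitometry. At least 3 biological replicates; mean + SEM; p < 0.05.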

SW1990 [10] = experiment: Potentiation of gefitinib-induced antiproliferative effect against human SW1990 cells pre-treated with 50 uM compound for 48 hrs […] for additional after 72 hrs by cell counting method; type: functional, cell-based; how it was run: as §1
SW1990 [11] = experiment: Potentiation of erlotinib-induced antiproliferative effect against human SW1990 cells pre-treated with 25 uM compound for 48 hrs followed by erlotinib exposure for additional after 72 hrs by cell counting method; type: functional, cell-based; how it was run: as §1
SW1990 [12] = experiment: Potentiation of gefitinib-induced antiproliferative effect against human SW1990 cells pre-treated with 25 uM compound for 48 hrs […] for additional after 72 hrs by cell counting method; type: functional, cell-based; how it was run: as §1
SW1990 [13] = experiment: Potentiation of erlotinib-induced antiproliferative effect against human SW1990 cells assessed as combination index pre-treated with 50 uM compound for 48 hrs followed by erlotinib exposure for additional after 72 hrs by cell counting method; type: functional; how it was run: as §1
SW1990 [14] = experiment: Inhibition of cell proliferation of human SW1990 cells at 100 to 300 uM after 48 hrs by cell counting method; type: functional, cell-based
SW1990 [15] = experiment: Potentiation of erlotinib-induced antiproliferative effect against human SW1990 cells assessed as combination index pre-treated with 12.5 and 25 uM compound for 48 hrs followed by erlotinib exposure for additional after 72 hrs by cell counting method; type: functional; how it was run: as §1
SW1990 [16] = experiment: Inhibition of cell proliferation of human SW1990 cells at <25 uM after 72 hrs by cell counting method

Epidermal growth factor receptor (Homo sapiens), sequence (P00533 whole entry): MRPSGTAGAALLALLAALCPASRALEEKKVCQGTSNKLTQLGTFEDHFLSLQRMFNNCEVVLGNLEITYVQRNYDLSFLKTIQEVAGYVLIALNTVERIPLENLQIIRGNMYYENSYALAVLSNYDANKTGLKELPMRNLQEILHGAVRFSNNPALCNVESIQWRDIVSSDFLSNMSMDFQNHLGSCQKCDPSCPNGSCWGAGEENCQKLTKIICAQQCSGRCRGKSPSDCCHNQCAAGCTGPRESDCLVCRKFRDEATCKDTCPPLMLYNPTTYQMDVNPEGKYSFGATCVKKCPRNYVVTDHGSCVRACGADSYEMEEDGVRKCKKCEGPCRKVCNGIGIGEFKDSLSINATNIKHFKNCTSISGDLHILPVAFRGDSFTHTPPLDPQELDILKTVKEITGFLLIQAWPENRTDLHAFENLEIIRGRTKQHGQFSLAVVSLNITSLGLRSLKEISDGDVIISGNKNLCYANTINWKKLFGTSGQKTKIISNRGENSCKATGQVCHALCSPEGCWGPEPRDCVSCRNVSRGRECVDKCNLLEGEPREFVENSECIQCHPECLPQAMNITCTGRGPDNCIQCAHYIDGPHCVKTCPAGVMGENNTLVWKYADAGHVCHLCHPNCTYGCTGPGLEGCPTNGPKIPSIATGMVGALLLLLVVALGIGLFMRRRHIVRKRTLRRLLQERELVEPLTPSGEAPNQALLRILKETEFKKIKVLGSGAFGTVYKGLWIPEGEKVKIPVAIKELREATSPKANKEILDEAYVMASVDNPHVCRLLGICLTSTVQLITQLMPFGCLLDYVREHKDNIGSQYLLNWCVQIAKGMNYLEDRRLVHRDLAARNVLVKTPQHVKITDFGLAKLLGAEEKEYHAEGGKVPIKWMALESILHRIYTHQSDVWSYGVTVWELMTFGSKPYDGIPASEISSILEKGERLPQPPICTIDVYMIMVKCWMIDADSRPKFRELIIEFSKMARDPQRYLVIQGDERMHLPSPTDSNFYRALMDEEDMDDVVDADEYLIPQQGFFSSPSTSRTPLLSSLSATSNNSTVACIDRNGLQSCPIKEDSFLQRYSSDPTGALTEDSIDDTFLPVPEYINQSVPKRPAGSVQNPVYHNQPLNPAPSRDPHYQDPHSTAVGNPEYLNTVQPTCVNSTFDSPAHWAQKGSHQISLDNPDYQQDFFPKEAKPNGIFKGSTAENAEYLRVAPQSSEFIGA

Structure (SMILES) | Activity (SW1990 [1]) | CI (SW1990 [2]) | inhibition [3] | inhibition [4] | Activity (SW1990 [5]) | inhibition (SW1990 [6]) | inhibition [7] | fold change (FC) [8] | inhibition [9] | Activity (SW1990 [10]) | Activity (SW1990 [11]) | Activity (SW1990 [12]) | CI (SW1990 [13]) | inhibition (SW1990 [14]) | CI (SW1990 [15]) | inhibition (SW1990 [16])
CCCC(=O)OC1O[C@H](CO)[C@@H](OC(=O)CCC)[C@H](OC(=O)CCC)[C@@H]1NC(C)=O (stereo partly specified) | Active | 0.23 | Active | Active | inactive | inactive | Active | 2 | Dose-dependent effect | Active | Active | Active | 0.23 | Active | – | –
CCCC(=O)OC1O[C@H](CO)[C@@H](OC(=O)CCC)[C@H](OC(=O)CCC)[C@@H]1NC(=O)CN=[N+]=[N-] (stereo partly specified) | – | – | – | – | – | – | – | – | – | – | – | – | – | – | 0.34 | Active

— ChEMBL document CHEMBL3397001, “Metabolic glycoengineering sensitizes drug-resistant pancreatic cancer cells to tyrosine kinase inhibitors erlotinib and gefitinib” (2015)
